According to ChEMBL document CHEMBL2346606, “Inhibitors of the TAM subfamily of tyrosine kinases: synthesis and biological evaluation” (Eur J Med Chem, 2013):

Tests used:
[1] = Growth inhibition of African green monkey Vero cells at 10 uM after 72 hrs by […] assay relative to control; assay type: cell-based; settings: chlorocebus sabaeus, read-out: GI
How it was run: (§1)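 KB and Vero cells were grown in D-MEM with 10% FCS and antibiotics under 5% CO2, plated, then dosed 24 h later at 10^-5 M from DMSO (controls 1% DMSO). After 72 h, MTS was added for 3 h at 37 °C and A490 read. Inhibition = (1 − OD treated/OD control) × 100, in triplicate.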

[2] = test system: MCF7; experiment: Growth inhibition of human MCF7 cells at 10 uM after 72 hrs by […] assay relative to control; assay type: functional; settings: MCF7, 72 h, read-out: GI
How it was run: (§2)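 HT29, MCF7 and PC-3 cells were grown in RPMI, plated, and treated 24 h later with compound in DMSO at 10^-5 M (DMSO controls, 1% final). After 72 h exposure, MTS reagent was added for 3 h at 37 °C and absorbance read at 490 nm. Proliferation inhibition = [1 − OD treated/OD control] × 100, triplicate experiments.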

[3] = test system: PC-3; experiment: Growth inhibition of human PC3 cells at 10 uM after 72 hrs by […] assay relative to control; assay type: functional; settings: PC-3, 72 h, read-out: GI; how it was run: as §2
[4] = test system: HT-29; experiment: Growth inhibition of human HT-29 cells at 10 uM after 72 hrs by […] assay relative to control; assay type: functional; settings: HT-29, 72 h, read-out: GI; how it was run: as §2
[5] = test system: KB; experiment: Growth inhibition of human KB cells at 10 uM after 72 hrs by […] relative to control; assay type: functional; settings: read-out: GI; how it was run: as §1

Cc1cc(C(=O)Nc2cccc(-c3nc4c(Nc5cccc(F)c5)ncnc4[nH]3)c2)ccc1Br
< 10%: inhibition at 72 h, 10 µM [1] | inhibition of growth at 10 µM [2] | inhibition of growth at 10 µM [3] | inhibition of growth at 10 µM [4] | inhibition of growth at 10 µM [5]

O=C(Nc1cccc(-c2ncnc3[nH]cnc23)c1)c1cccn(-c2cccc(F)c2)c1=O
< 10%: inhibition at 72 h, 10 µM [1] | inhibition of growth at 10 µM [2] | inhibition of growth at 10 µM [3] | inhibition of growth at 10 µM [4] | inhibition of growth at 10 µM [5]

COc1ncccc1C(=O)Nc1cccc(-c2nc3c(Nc4cccc(F)c4)ncnc3[nH]2)c1
< 10%: inhibition at 72 h, 10 µM [1] | inhibition of growth at 10 µM [2] | inhibition of growth at 10 µM [3] | inhibition of growth at 10 µM [4] | inhibition of growth at 10 µM [5]

COc1ncccc1C(=O)Nc1cccc(-c2nc3c(Nc4ccc(F)cc4)ncnc3[nH]2)c1
< 10%: inhibition at 72 h, 10 µM [1] | inhibition of growth at 10 µM [2] | inhibition of growth at 10 µM [3] | inhibition of growth at 10 µM [4] | inhibition of growth at 10 µM [5]

O=C(Nc1cccc(-c2ncnc3[nH]cnc23)c1)c1cccn(-c2ccc(C(F)(F)F)cc2)c1=O
< 10%: inhibition at 72 h, 10 µM [1] | inhibition of growth at 10 µM [2] | inhibition of growth at 10 µM [3] | inhibition of growth at 10 µM [4] | inhibition of growth at 10 µM [5]

COc1ncccc1C(=O)Nc1cccc(-c2nc3c(Nc4ccccc4)ncnc3[nH]2)c1
< 10%: inhibition at 72 h, 10 µM [1] | inhibition of growth at 10 µM [2] | inhibition of growth at 10 µM [3] | inhibition of growth at 10 µM [4] | inhibition of growth at 10 µM [5]

O=C(Nc1cccc(-c2nc3c(Nc4ccc(F)cc4)ncnc3[nH]2)c1)c1ccccc1F
< 10%: inhibition at 72 h, 10 µM [1] | inhibition of growth at 10 µM [2] | inhibition of growth at 10 µM [3] | inhibition of growth at 10 µM [4] | inhibition of growth at 10 µM [5]

COc1ccccc1C(=O)Nc1cccc(-c2ncnc3[nH]cnc23)c1
< 10%: inhibition at 72 h, 10 µM [1] | inhibition of growth at 10 µM [2] | inhibition of growth at 10 µM [3] | inhibition of growth at 10 µM [4] | inhibition of growth at 10 µM [5]

O=C(Nc1ccc(Nc2ncnc3[nH]cnc23)c(F)c1)c1cccn(-c2ccc(C(F)(F)F)cc2)c1=O
< 10%: inhibition at 72 h, 10 µM [1] | inhibition of growth at 10 µM [2] | inhibition of growth at 10 µM [3] | inhibition of growth at 10 µM [4] | inhibition of growth at 10 µM [5]

O=C(Nc1ccc(Nc2ncnc3[nH]cnc23)c(F)c1)c1cccn(-c2cccc(F)c2)c1=O
< 10%: inhibition at 72 h, 10 µM [1] | inhibition of growth at 10 µM [2] | inhibition of growth at 10 µM [3] | inhibition of growth at 10 µM [4] | inhibition of growth at 10 µM [5]

O=C(Nc1ccc(Nc2ncnc3[nH]cnc23)c(F)c1)c1cccnc1F
< 10%: inhibition at 72 h, 10 µM [1] | inhibition of growth at 10 µM [2] | inhibition of growth at 10 µM [3] | inhibition of growth at 10 µM [4] | inhibition of growth at 10 µM [5]

O=C(Nc1cccc(-c2ncnc3[nH]cnc23)c1)c1cccn(-c2ccc(F)cc2)c1=O
< 10%: inhibition at 72 h, 10 µM [1] | inhibition of growth at 10 µM [2] | inhibition of growth at 10 µM [3] | inhibition of growth at 10 µM [4] | inhibition of growth at 10 µM [5]

O=C(Nc1ccc(Nc2ncnc3[nH]cnc23)c(F)c1)c1cccn(-c2ccc(F)cc2)c1=O
< 10%: inhibition at 72 h, 10 µM [1] | inhibition of growth at 10 µM [2] | inhibition of growth at 10 µM [3] | inhibition of growth at 10 µM [4] | inhibition of growth at 10 µM [5]

COc1ncccc1C(=O)Nc1cccc(-c2nc3c(Nc4cccc(C(F)(F)F)c4)ncnc3[nH]2)c1
< 10%: inhibition at 72 h, 10 µM [1] | inhibition of growth at 10 µM [2] | inhibition of growth at 10 µM [3] | inhibition of growth at 10 µM [4] | inhibition of growth at 10 µM [5]

O=C(Nc1cccc(-c2ncnc3[nH]cnc23)c1)c1cccn(-c2cccc(C(F)(F)F)c2)c1=O
< 10%: inhibition at 72 h, 10 µM [1] | inhibition of growth at 10 µM [2] | inhibition of growth at 10 µM [3] | inhibition of growth at 10 µM [4] | inhibition of growth at 10 µM [5]

O=C(Nc1ccc(Nc2ncnc3[nH]cnc23)c(F)c1)c1cccn(-c2cccc(C(F)(F)F)c2)c1=O
< 10%: inhibition at 72 h, 10 µM [1] | inhibition of growth at 10 µM [2] | inhibition of growth at 10 µM [3] | inhibition of growth at 10 µM [4] | inhibition of growth at 10 µM [5]

COc1ccccc1C(=O)Nc1ccc(Nc2ncnc3[nH]cnc23)c(F)c1
< 10%: inhibition at 72 h, 10 µM [1] | inhibition of growth at 10 µM [2] | inhibition of growth at 10 µM [3] | inhibition of growth at 10 µM [4] | inhibition of growth at 10 µM [5]

O=C(Nc1ccc(Nc2ncnc3[nH]cnc23)cc1)c1ccccc1F
< 10%: inhibition at 72 h, 10 µM [1] | inhibition of growth at 10 µM [2] | inhibition of growth at 10 µM [3] | inhibition of growth at 10 µM [4] | inhibition of growth at 10 µM [5]

Cc1cc(C(=O)Nc2cccc(-c3nc4c(Nc5ccc(F)cc5)ncnc4[nH]3)c2)ccc1Br
< 10%: inhibition at 72 h, 10 µM [1] | inhibition of growth at 10 µM [2] | inhibition of growth at 10 µM [3] | inhibition of growth at 10 µM [4] | inhibition of growth at 10 µM [5]

COc1ccccc1C(=O)Nc1cccc(-c2nc3c(Nc4ccccc4)ncnc3[nH]2)c1
< 10%: inhibition at 72 h, 10 µM [1] | inhibition of growth at 10 µM [2] | inhibition of growth at 10 µM [3] | inhibition of growth at 10 µM [4] | inhibition of growth at 10 µM [5]

Cc1cc(C(=O)Nc2cccc(-c3ncnc4[nH]cnc34)c2)ccc1Br
< 10%: inhibition at 72 h, 10 µM [1] | inhibition of growth at 10 µM [2] | inhibition of growth at 10 µM [3] | inhibition of growth at 10 µM [4] | inhibition of growth at 10 µM [5]

O=C(Nc1cccc(-c2ncnc3[nH]cnc23)c1)c1ccccc1F
< 10%: inhibition at 72 h, 10 µM [1] | inhibition of growth at 10 µM [2] | inhibition of growth at 10 µM [3] | inhibition of growth at 10 µM [4] | inhibition of growth at 10 µM [5]

Cc1cc(C(=O)Nc2ccc(Nc3ncnc4[nH]cnc34)c(F)c2)ccc1Br
< 10%: inhibition at 72 h, 10 µM [1] | inhibition of growth at 10 µM [2] | inhibition of growth at 10 µM [3] | inhibition of growth at 10 µM [4] | inhibition of growth at 10 µM [5]

COc1ncccc1C(=O)Nc1ccc(Nc2ncnc3[nH]cnc23)cc1
< 10%: inhibition at 72 h, 10 µM [1] | inhibition of growth at 10 µM [2] | inhibition of growth at 10 µM [3] | inhibition of growth at 10 µM [4] | inhibition of growth at 10 µM [5]

COc1ncccc1C(=O)Nc1cccc(-c2ncnc3[nH]cnc23)c1
< 10%: inhibition at 72 h, 10 µM [1] | inhibition of growth at 10 µM [2] | inhibition of growth at 10 µM [3] | inhibition of growth at 10 µM [4] | inhibition of growth at 10 µM [5]

O=C(Nc1cccc(-c2nc3c(Nc4cccc(C(F)(F)F)c4)ncnc3[nH]2)c1)c1ccccc1F
< 10%: inhibition at 72 h, 10 µM [1] | inhibition of growth at 10 µM [2] | inhibition of growth at 10 µM [3] | inhibition of growth at 10 µM [4] | inhibition of growth at 10 µM [5]

COc1ccccc1C(=O)Nc1cccc(-c2nc3c(Nc4ccc(F)cc4)ncnc3[nH]2)c1
< 10%: inhibition at 72 h, 10 µM [1] | inhibition of growth at 10 µM [2] | inhibition of growth at 10 µM [3] | inhibition of growth at 10 µM [4] | inhibition of growth at 10 µM [5]

O=C(Nc1cccc(-c2ncnc3[nH]cnc23)c1)c1cccnc1F
< 10%: inhibition at 72 h, 10 µM [1] | inhibition of growth at 10 µM [2] | inhibition of growth at 10 µM [3] | inhibition of growth at 10 µM [4] | inhibition of growth at 10 µM [5]

Cc1cc(C(=O)Nc2cccc(-c3nc4c(Nc5cccc(C(F)(F)F)c5)ncnc4[nH]3)c2)ccc1Br
< 10%: inhibition at 72 h, 10 µM [1] | inhibition of growth at 10 µM [2] | inhibition of growth at 10 µM [3] | inhibition of growth at 10 µM [4] | inhibition of growth at 10 µM [5]

O=C(Nc1ccc(Nc2ncnc3[nH]cnc23)c(F)c1)c1ccccc1F
< 10%: inhibition at 72 h, 10 µM [1] | inhibition of growth at 10 µM [2] | inhibition of growth at 10 µM [3] | inhibition of growth at 10 µM [4] | inhibition of growth at 10 µM [5]

O=C(Nc1ccc(Nc2ncnc3[nH]cnc23)cc1)c1cccn(-c2cccc(F)c2)c1=O
< 10%: inhibition at 72 h, 10 µM [1] | inhibition of growth at 10 µM [2] | inhibition of growth at 10 µM [3] | inhibition of growth at 10 µM [4] | inhibition of growth at 10 µM [5]

COc1ccccc1C(=O)Nc1cccc(-c2nc3c(Nc4cccc(C(F)(F)F)c4)ncnc3[nH]2)c1
< 10%: inhibition at 72 h, 10 µM [1] | inhibition of growth at 10 µM [2] | inhibition of growth at 10 µM [3] | inhibition of growth at 10 µM [4] | inhibition of growth at 10 µM [5]

O=C(Nc1ccc(Nc2ncnc3[nH]cnc23)cc1)c1cccn(-c2cccc(C(F)(F)F)c2)c1=O
< 10%: inhibition at 72 h, 10 µM [1] | inhibition of growth at 10 µM [2] | inhibition of growth at 10 µM [3] | inhibition of growth at 10 µM [4] | inhibition of growth at 10 µM [5]

O=C(Nc1cccc(-c2nc3c(Nc4ccccc4)ncnc3[nH]2)c1)c1ccccc1F
< 10%: inhibition at 72 h, 10 µM [1] | inhibition of growth at 10 µM [2] | inhibition of growth at 10 µM [3] | inhibition of growth at 10 µM [4] | inhibition of growth at 10 µM [5]

CCN(CC)CCNC(=O)c1c(C)[nH]c(/C=C2\C(=O)Nc3ccc(F)cc32)c1C [SUNITINIB]
< 10%: inhibition at 72 h, 10 µM [1] | inhibition of growth at 10 µM [2] | inhibition of growth at 10 µM [3] | inhibition of growth at 10 µM [4] | inhibition of growth at 10 µM [5]

O=C(Nc1ccc(Nc2ncnc3[nH]cnc23)cc1)c1cccnc1F
< 10%: inhibition at 72 h, 10 µM [1] | inhibition of growth at 10 µM [2] | inhibition of growth at 10 µM [3] | inhibition of growth at 10 µM [4] | inhibition of growth at 10 µM [5]
